Measurements taken from ChEMBL document CHEMBL1124987, “7-Deaza-2-phenyladenines: structure-activity relationships of potent A1 selective adenosine receptor antagonists” (J Med Chem, 1990).
Activity calls are given as the source filed them. No cut-off for these calls is given here.

Columns and labels:
Adenosine receptor A1 = target: T1, Adenosine receptor A1 (Rattus norvegicus, UniProt P25099); assay: Binding affinity against Adenosine A1 receptor from rat brain membrane using [3H]R-PIA as radioligand
T1 sequence (P25099 whole entry): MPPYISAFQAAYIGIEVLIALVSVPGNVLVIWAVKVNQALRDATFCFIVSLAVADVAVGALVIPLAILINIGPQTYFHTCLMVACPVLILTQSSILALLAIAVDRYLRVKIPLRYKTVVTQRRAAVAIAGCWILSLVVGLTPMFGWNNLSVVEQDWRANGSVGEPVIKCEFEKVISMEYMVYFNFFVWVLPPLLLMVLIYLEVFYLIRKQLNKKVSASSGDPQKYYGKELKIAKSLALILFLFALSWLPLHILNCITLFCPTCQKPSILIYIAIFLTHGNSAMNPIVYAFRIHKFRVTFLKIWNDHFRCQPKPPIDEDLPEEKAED
In short: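 Rat cerebral cortical membranes; displacement of [3H]-(R)-PIA (Kd 1 nM) by a range of test concentrations. Nonspecific binding defined with 5 mM theophylline. Triplicate determinations in three separate experiments. IC50 converted to Ki via Cheng-Prusoff.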

Adenosine A2 receptor = Adenosine A2 receptor (Rattus norvegicus, UniProt P29276+P30543); assay: Binding affinity against Adenosine A2 receptor from rat striatal membrane using [3H]NECA as radioligand
[1] = target: T2, Adenosine A2 receptor (Rattus norvegicus) (UniProt P29276+P30543); assay: Inhibition of adenylate cyclase stimulation via Adenosine A2 receptor by NECA in rat pheochromocytoma PC12 cells; type: functional, cell-based; conditions: PC-12
In short: (§1)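 Membranes from rat pheochromocytoma PC12 cells; adenylate cyclase activated via A2 receptors by NECA, measured with a range of antagonist concentrations. K_B from the Schild equation using the ratio of NECA EC50 values with and without antagonist. Means ± SEM of three separate experiments in triplicate.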

[2] = target: T3, Adenosine receptor A1 (Rattus norvegicus) (UniProt P25099); assay: Reversal of adenylate cyclase inhibition via Adenosine A1 receptor by R-PIA in rat fat cells; type: functional, cell-based
T3 sequence (whole entry): T1 sequence (P25099 whole entry)
In short: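 Rat fat cell membranes; adenylate cyclase inhibited by R-PIA through A1 receptors, and antagonist reversal measured. K_B calculated with the Schild equation from the ratio of R-PIA IC50 values with and without antagonist.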

[3] = target: T2, Adenosine A2 receptor (Rattus norvegicus); assay: Inhibition of adenylate cyclase stimulation via Adenosine A2 receptor by NECA in rat striatal membrane; type: functional, cell membranes; conditions: Striatum
In short: (§2)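 Rat striatal membranes; adenylate cyclase stimulated by NECA through A2 receptors, with antagonist present or absent. K_B derived by Schild equation from the NECA EC50 ratio with versus without antagonist.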

[4] = target: T2, Adenosine A2 receptor (Rattus norvegicus); assay: Inhibition of adenylate cyclase activity via A2 receptors by NECA in rat PC12 cells; c = Noncompetitive inhibition; type: functional, cell-based; conditions: PC-12; in short: as §1
[5] = target: T2, Adenosine A2 receptor (Rattus norvegicus); assay: Inhibition of adenylate cyclase stimulation via Adenosine A2 receptor by NECA in rat striatal membrane; b= No effect; type: functional; in short: as §2

Row | SMILES | Ki (Adenosine receptor A1) [µM] | Ki (Adenosine A2 receptor) [µM] | Kb [1] [µM] | Kb [2] [µM] | Kb [3] [µM] | Kb [4] | Kb [5]
1 | Cc1c(C)n(-c2ccccc2)c2ncnc(N)c12 | 18 | 123 | 62 | 22 | – | – | –
2 | CCCCCCn1c(C)c(C)c2c(N)ncnc21 | 60 | 263 | 42 | – | – | – | –
3 | Cc1c(C)n(-c2ccccc2)c2nc(-c3ccccc3)nc(N)c12 | 0.036 | 0.024 | – | – | – | – | –
4 | Cc1nc(N)c2c(C)c(C)[nH]c2n1 | 88 | > 250 | – | – | – | – | –
5 | Cc1[nH]c2ncnc(O)c2c1C | 58 | 176 | 33 | – | – | – | –
6 | Nc1ncnc2c1c(C=O)c(C=O)n2-c1ccccc1 | 50.1 | 76.3 | – | – | – | – | –
7 | Cc1nc(N)c2c(C)c(C)n(-c3ccccc3)c2n1 | 30.4 | 203 | – | – | – | – | –
8 | CS(=O)(=O)c1nc(S(C)(=O)=O)c2c3c(n(-c4ccccc4)c2n1)CCCC3 | 16.9 | 157 | – | – | – | – | –
9 | Sc1nc(S)c2c3c(n(-c4ccccc4)c2n1)CCCC3 | 84.8 | > 250 | – | – | – | – | –
10 | Cc1c(C)n(Cc2ccc(Br)cc2)c2ncnc(N)c12 | > 100 | 154.9 | – | – | – | – | –
11 | Nc1ncnc2c1c(C(=O)O)c(C(=O)O)n2-c1ccccc1 | 67 | – | – | – | – | – | –
12 | Oc1ncnc2c1c1ccccc1n2-c1ccccc1 | – | 1.44 | 0.22 | 1.4 | – | – | –
13 | C=CCn1c(C)c(C)c2c(N)ncnc21 | 49 | 83 | 40 | – | – | – | –
14 | Oc1ncnc2c1c1c(n2-c2ccccc2)CCCC1 | – | 1.35 | 0.87 | – | 1.76 | – | –
15 | Cc1[nH]c2ncnc(N)c2c1C | 55 | 208 | – | – | – | – | –
16 | CSc1nc(SC)c2c3c(n(-c4ccccc4)c2n1)CCCC3 | 97.8 | > 250 | – | – | – | – | –
17 | NNc1ncnc2c1c1ccccc1n2-c1ccccc1 | 8.42 | 7.71 | – | – | – | – | –
18 | Cc1c(C)n([C@H]2C[C@H](O)[C@@H](CO)O2)c2ncnc(N)c12 | > 250 | > 250 | – | – | – | – | –
19 | COc1cccc(-n2c(C)c(C)c3c(N)ncnc32)c1OC | 54.3 | – | – | – | – | – | –

More lines, in order of falling Ki (Adenosine receptor A1), values ahead:

Row | Ki (Adenosine receptor A1) [µM] | Ki (Adenosine A2 receptor) [µM] | Kb [1] [µM] | Kb [2] [µM] | Kb [3] [µM] | Kb [4] | Kb [5] | SMILES
20 | 5.17 | 85.6 | – | – | – | – | – | Cc1[nH]c2nc(-c3ccccc3Cl)nc(N)c2c1C
21 | 3.24 | 10.9 | 7.5 | – | 31.6 | – | – | Nc1ncnc2c1c1c(n2-c2ccccc2)CCCC1
22 | 3.1 | 25 | 17 | 4.6 | – | – | – | Nc1ncnc2c1ccn2-c1ccccc1
23 | 2.42 | 4.06 | – | – | – | – | – | Clc1ncnc2c1c1ccccc1n2-c1ccccc1
24 | 2.07 | – | – | – | – | – | – | O=c1[nH]cnc2c1c1c(n2-c2ccccc2)CCCC1
25 | 1.96 | 133 | – | – | – | – | – | c1ccc(-n2c3ccccc3c3c(NC4CCCCC4)ncnc32)cc1
26 | 1.95 | 5.98 | 1.73 | 3.3 | 14 | – | – | Nc1ncnc2c1c1ccccc1n2-c1ccccc1
27 | 1.49 | 21.3 | 5.5 | 0.8 | – | – | – | Cc1[nH]c2nc(-c3ccccc3)nc(N)c2c1C
28 | 1.24 | 35.6 | – | – | – | – | – | Cc1[nH]c2nc(-c3ccc(Cl)cc3)nc(N)c2c1C
29 | 0.99 | 40.7 | – | – | – | – | – | Cc1c(C)n(-c2ccccc2)c2nc(-c3ccccc3Cl)nc(N)c12
30 | 0.88 | – | – | – | – | – | – | O=c1[nH]cnc2c1c1ccccc1n2-c1ccccc1
31 | 0.73 | 20.8 | – | – | – | – | – | Cc1[nH]c2nc(-c3cccc(Cl)c3)nc(N)c2c1C
32 | 0.165 | 80.8 | – | – | – | – | – | Cc1c(C)n([C@@H](C)c2ccccc2)c2nc(-c3ccccc3)nc(N)c12
33 | 0.122 | > 250 | – | 0.057 | – | Non-competitive inhibition | inactive | Cc1c(C)n(-c2ccccc2)c2nc(-c3ccc(Cl)cc3)nc(N)c12
34 | 0.052 | 28.1 | – | – | – | – | – | Cc1c(C)n(C(C)c2ccccc2)c2nc(-c3ccccc3Cl)nc(N)c12 (centres undefined)
35 | 0.028 | 59.9 | – | – | – | – | – | Cc1c(C)n(C(C)c2ccccc2)c2nc(-c3cccc(Cl)c3)nc(N)c12 (centres undefined)
36 | 0.0047 | 3.71 | 3.06 | 0.0038 | – | – | – | Cc1c(C)n([C@H](C)c2ccccc2)c2nc(-c3ccccc3)nc(N)c12
